An excerpt weighted towards active compounds, which were near 2.3% of everything screened.
EWS-Fli block: blocks EWS/Fli oncoprotein-driven transcription | A673 NR0B1-luciferase reporter, viability-normalised | inhibition, % at 12.6 µM | actives 0.67% (n = 350,000);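 active = mean inhibition of at least 50% after viability correction, with every replicate also passing that limit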;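 also: firefly luciferase signal divided by Alamar Blue viability fluorescence both relative to DMSO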
PGC1a acetyl inh: lowers PGC1a acetylation signal in U2OS cells | inhibition, % at 15.6 µM | AID 651687 | AlphaScreen anti-acetyl-lysine; with virally co-expressed GCN5 acetyltransferase | actives 0.17% (n = 350,000);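 active = every replicate shows inhibition of at least 40%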;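 also: 0% = neutral control wells and 100% = positive control wells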
FN deposit inh: fibronectin deposition inhibition; AH1F fibroblasts, Alexa488-fibronectin deposition fluorescence, overnight; inhibition, % at 12.6 µM; actives 0.086% (n = 350,000);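 active = mean inhibition across replicates of 30% or more, regardless of how many single replicates reach that level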;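 also: positive control wells lacked labelled fibronectin entirely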
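test system = AH1F fibroblasts assembling fluorescent fibronectin matrix | quantity = 10000 AH1F cells per well | buffer or medium = DMEM plus 2% serum, read in PBS | doses = single dose, pinned | incubation = 1 h cell attachment, overnight exposure to compound and label | detection = fluorescence at 485 nm excitation, 525 nm emission | read-out basis = inhibition from reduced deposited-fibronectin fluorescence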
PAX8 reporter: inhibitors of PAX8 transcriptional activity in RMG-I cells | RMG-I TPO-luciferase reporter, SteadyGlo, 24 h | inhibition, % at 12.6 µM | actives 1.2% (n = 360,000);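 active = mean replicate inhibition at least 60% with every replicate also reaching 60%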;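 also: luciferase light reporting Pax8 driven TPO promoter activity; plate controls were median of neutral control wells for no effect and mitoxantrone controls for full effect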
HIV Env fusion: HIV envelope-mediated fusion inhibition; HeLa-JRFL Env/CEM21 cell fusion, luciferase; inhibition, % at 12.3 µM; actives 1.1% (n = 360,000); AID 651610;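 active = mean replicate inhibition score of at least 50 and every replicate individually at or above 50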;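 also: 0% = plate neutral controls and 100% = maraviroc near 300 nM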
F508del corr: correctors of CFTR F508del function in bronchial epithelial cells; CFBE cells, YFP halide quenching; stimulated with forskolin plus potentiator P3; % fluorescence drop versus neutral controls; activity (quench increase), % at 7.58 µM; actives 0.36% (n = 350,000); AID 720511;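 active = mean added fluorescence quench of at least 8% versus neutral control, with both replicates also reaching 8%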;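 also: cells transiently co-express mutant CFTR-F508del with the halide-sensitive YFP; corrector assay measuring rescue of mutant channel to the surface after 24 h compound exposure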
Active calls of the source: *; ! = not active in a repeat; [ ] = remark or other dose.

Screening O=C(NCc1cccc(F)c1)[C@@H]1[C@@H](CO)[C@@H]2Cn3c(ccc(-c4cccnc4)c3=O)[C@H]1N2CC1CC1 returned EWS-Fli block 0, PAX8 reporter -8 and HIV Env fusion 67*[16.7 µM].
Screening COc1cccc(C(C)(O)c2nc(-c3ccc(F)cc3OC)cs2)c1 (stereo not drawn) returned EWS-Fli block 2, PGC1a acetyl inh 4, FN deposit inh -1, PAX8 reporter 8, HIV Env fusion 6 and F508del corr -1.
CCCNC(=O)C[C@H]1CC[C@H]2[C@@H](COC[C@H](O)CN2C(=O)Nc2cccc(Cl)c2)O1 was read as PGC1a acetyl inh 0, FN deposit inh -12 and F508del corr -2.
`C=C1C(=O)OC2C=C(CO)C3OC3C3OC3(C)CC(OC(=O)/C(=C/C)COC(C)=O)C12` (stereo not drawn) gave EWS-Fli block 37, PGC1a acetyl inh 0, FN deposit inh -1, PAX8 reporter 83*, HIV Env fusion -93 and F508del corr -1.
For C[C@@H]1CN([C@H](C)CO)C(=O)c2cc(C#C[C@@H](C)O)cnc2O[C@H]1CN(C)C(=O)c1ccccc1F the results were EWS-Fli block -1, PGC1a acetyl inh 25, HIV Env fusion 5[16.7 µM] and F508del corr -1.
For O=C(Nc1cccc(F)c1)N1C[C@@H]2N[C@H](C1)C2c1ccc(-c2ccc(F)cc2)cc1 (stereo partly drawn) the results were EWS-Fli block 3, PGC1a acetyl inh -22, FN deposit inh -2, PAX8 reporter 86*! and F508del corr -3.
Screening CC(C)NC(=O)N(C)C[C@H]1Oc2ncc(C#CC3CCCC3)cc2C(=O)N([C@@H](C)CO)C[C@H]1C returned EWS-Fli block -5, PGC1a acetyl inh 7, FN deposit inh -5, PAX8 reporter -25, HIV Env fusion -7[16.7 µM] and F508del corr -1.
For COC(=O)c1cnc(Oc2ccc(NC(=O)NC(=O)c3c(F)cccc3Cl)cc2)cc1C(F)(F)F the results were EWS-Fli block 51*, PGC1a acetyl inh -4, FN deposit inh -4, PAX8 reporter 31, HIV Env fusion -62 and F508del corr 0.
CC(C)CC#Cc1ccc2c(c1)O[C@H](CN(C)S(=O)(=O)c1cccc(F)c1)[C@@H](C)CN([C@H](C)CO)S2(=O)=O was read as EWS-Fli block 19, PGC1a acetyl inh 13, HIV Env fusion 26[16.7 µM] and F508del corr -1.
Screening Cc1ccccc1NC(=O)CN1CCN(C)CC1 returned EWS-Fli block -2, PGC1a acetyl inh 8, FN deposit inh 0, PAX8 reporter 15, HIV Env fusion 15 and F508del corr -3.
For C[C@H]1CN([C@@H](C)CO)C(=O)c2c(c3ccccc3n2C)-c2ccccc2CO[C@H]1CN(C)C(=O)C1CC1 the results were EWS-Fli block -4, PGC1a acetyl inh 11, FN deposit inh -3, PAX8 reporter -2, HIV Env fusion 61*[16.7 µM] and F508del corr -1.
Cc1cccc(CN2CCSCCS2(=O)=O)c1 was read as EWS-Fli block -4, FN deposit inh -5, PAX8 reporter 1, HIV Env fusion 61* and F508del corr -1.
`O=C(O)CCCCCCCCCCP(=O)(c1ccccc1)c1ccccc1` gave EWS-Fli block 9, PGC1a acetyl inh 5, FN deposit inh 1, PAX8 reporter 7, HIV Env fusion -13 and F508del corr 3.
`CC(C)NC(=O)N[C@H]1CC[C@H](CCNC(=O)C2CCCC2)O[C@H]1CO` gave EWS-Fli block -1, PGC1a acetyl inh 2, FN deposit inh -4, PAX8 reporter 3, HIV Env fusion -24[16.7 µM] and F508del corr 0.
For C[C@H](CO)N1C[C@H](C)[C@@H](CN(C)C(=O)CCCN(C)C)OCCCC[C@H](C)Oc2ccc(NC(=O)CCCN(C)C)cc2C1=O the results were EWS-Fli block -17, PGC1a acetyl inh 4, FN deposit inh -21, PAX8 reporter -17, HIV Env fusion -6[16.7 µM] and F508del corr 1.
O=C(CC1CC1)N1CC(=O)N2[C@H](CO)[C@H](c3ccc(C#Cc4ccccc4)cc3)[C@@H]2C1 was read as EWS-Fli block 6, PGC1a acetyl inh -8 and F508del corr 1.
Screening CN(C)C(=O)c1ccc(-c2ccc3c(c2)[C@@H]2[C@@H](CCN2Cc2cncnc2)[C@@H](CO)N3)cc1 returned EWS-Fli block -5, PGC1a acetyl inh -3, FN deposit inh -9, PAX8 reporter 11 and F508del corr 1.
Cc1ccccc1S(=O)(=O)N1C[C@H]2[C@H]3C(=O)N(C4CCCCC4)C(=O)[C@H]3CC(=O)[C@H]2[C@@H]1c1ccc(Cl)cc1 was read as EWS-Fli block -5, PGC1a acetyl inh -23, PAX8 reporter 4, HIV Env fusion 132* and F508del corr 3.

Screening results (PubChem)
